In data set [1] the target is Prothrombin (Homo sapiens, UniProt P00734). As to the kind of experiment: Binding affinity against thrombin in human plasma. The format is cell-free.
Data set [2] in a line: Half-life in dog plasma. It counts as ADME, organism-based, Canis lupus familiaris. In short, it runs like this: (§1)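 Dogs were given the compound orally at 0.65, 0.7 or 0.95 mpk, with the dose differing by compound. Plasma was sampled to obtain the maximum concentration (Cmax, μM) and the plasma half-life (t1/2, h).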
The nature of data set [3]: Maximal plasma concentration in dogs after 0.95 mg/kg oral dose. It counts as ADME, organism-based, Canis lupus familiaris. Set-up: dose 0.95 mg/kg, route oral. Conditions: dog. In short, it runs like this: as §1
Data set [4] in a line: Maximal plasma concentration in dogs after 0.85 mg/kg oral dose. Particulars: dog. It counts as ADME, organism-based, Canis lupus familiaris. Details: dose 0.85 mg/kg, route oral.
The nature of data set [5]: Maximal plasma concentration in dogs after 0.7 mg/kg oral dose. It counts as ADME, organism-based, Canis lupus familiaris. Details: dose 0.7 mg/kg, route oral. Conditions: dog. An outline of the steps: as §1
Data set [6] in a line: Maximal plasma concentration in dogs after 0.65 mg/kg oral dose. Conditions: dog. The format is ADME, organism-based, Canis lupus familiaris. Set-up: dose 0.65 mg/kg, route oral. In short, it runs like this:
as §1

The structures appear in SMILES notation.

For `N#Cc1ccc(N)[n+]([O-])c1CC(=O)NCc1cc(Cl)ccc1-n1cnnn1`, in data set [1], the Ki – broadly, the dissociation constant of the complex between target and ligand, obtained from inhibition or displacement – came to 18 nM.

Consider `O=C(Cc1c(Cl)ccc(NCC(F)(F)c2ccccn2)[n+]1[O-])NCc1ccccc1-n1cncn1`, for which the affinity in data set [1], expressed as Ki, was 2.6 nM.

In turn, `C[C@H](NC(=O)Cc1c(Cl)ccc(NCC(F)(F)c2ccccn2)[n+]1[O-])c1cc(Cl)ccc1CN` gave a Ki in data set [1] of 3.2 nM. For the same compound, in data set [2], the half-life (usually the time needed for the level to fall by half in the phase considered) is 4.5 h. Also, in data set [3], the highest level (Cmax) was 2600 nM.

Turning to `C[C@H](N)c1ccc(Cl)cc1CNC(=O)Cc1c(Cl)ccc(NCC(F)(F)c2ccccn2)[n+]1[O-]`, the Ki in data set [1] turned out to be 20 nM.

The compound `NCc1ccc(Cl)cc1CNC(=O)Cc1c(Cl)ccc(N)[n+]1[O-]` displayed a Ki in data set [1] of 26 nM.

In data set [1], `N#Cc1ccc(NCC(F)(F)c2ccccn2)[n+]([O-])c1CC(=O)NCc1ncccc1-n1cncn1` had a Ki of 0.23 nM.

Take `NCc1ccc(Cl)cc1C(CO)NC(=O)Cc1c(Cl)ccc(NCC(F)(F)c2ccccn2)[n+]1[O-]` (centres undefined): the inhibition constant (Ki) in data set [1] was 0.48 nM. In data set [2], the half-life was 1.5 h. In addition, the Cmax (in general, the highest concentration seen after dosing) in data set [4] was found to be 340 nM.

`NCc1ccc(Cl)cc1CNC(=O)Cc1cccc(NCC(F)(F)c2ccccn2)[n+]1[O-]` showed a Ki in data set [1] of 0.04 nM.

`Nc1ccc(Cl)c(CC(=O)NCc2cc(Cl)ccc2-n2cnnn2)[n+]1[O-]` gave a Ki in data set [1] of 140 nM.

As to `[O-][n+]1c(NCC(F)(F)c2ccccn2)ccc(Cl)c1CC(O)NCc1cccc(Cl)c1` (centres undefined), in data set [1], the Ki came to 0.42 nM.

For the compound `N#Cc1ccc(NCC(F)(F)c2ccccn2)[n+]([O-])c1CC(O)NCc1cccc(Cl)c1` (centres undefined), in data set [1], the Ki was found to be 0.08 nM.

`N#Cc1ccc(NCC(F)(F)c2ccccn2)[n+]([O-])c1CC(=O)NCc1cc(Cl)ccc1-n1cnnn1` came in with a Ki in data set [1] of 0.002 nM.

Compound `O=C(Cc1c(Cl)ccc(NCC(F)(F)c2ccccn2)[n+]1[O-])NCc1cc(Cl)ccc1-n1cncn1` had a Ki in data set [1] of 0.05 nM.

`N#Cc1ccc(N)[n+]([O-])c1CC(=O)NCc1cc(Cl)ccc1CN`: the Ki in data set [1] amounted to 10 nM.

In data set [1], `N#Cc1ccc(NCC(F)(F)c2ccccn2)[n+]([O-])c1CC(=O)NCc1ccccc1` gave a Ki of 150 nM.

As for `N#Cc1ccc(NCC(F)(F)c2ccccn2)[n+]([O-])c1CC(O)NCc1ccccc1CN` (centres undefined), in data set [1], the Ki is below 0.01 nM.

Compound `O=C(Cc1cccc(NCC(F)(F)c2ccccn2)[n+]1[O-])NCc1cc(Cl)ccc1-n1cncn1` returned a Ki in data set [1] of 1.5 nM.

In turn, `NCc1ccc(Cl)cc1CNC(=O)Cc1c(Cl)ccc(NCC(F)(F)c2ccccn2)[n+]1[O-]` showed a Ki in data set [1] below 0.01 nM.

Consider `C[C@@H](N)c1ccc(Cl)cc1CNC(=O)Cc1c(Cl)ccc(NCC(F)(F)c2ccccn2)[n+]1[O-]`, for which the Ki in data set [1] turned out to be 0.45 nM. For the same compound, the half-life in data set [2] was 2 h. The compound further came in with a Cmax in data set [5] of 100 nM.

In turn, `C[C@@H](NC(=O)Cc1c(Cl)ccc(NCC(F)(F)c2ccccn2)[n+]1[O-])c1cc(Cl)ccc1CN` displayed a Ki in data set [1] of 260 nM.

In data set [1], `O=C(Cc1c(Cl)ccc(NCC(F)(F)c2ccccn2)[n+]1[O-])NCc1ncccc1F` registered a Ki of 6 nM.

The compound `O=C(Cc1c(Cl)ccc(NCC(F)(F)c2ccccn2)[n+]1[O-])NCc1ncccc1-n1cncn1` registered a Ki in data set [1] of 2.5 nM.

Compound `N#Cc1ccc(NCC(F)(F)c2ccccn2)[n+]([O-])c1CC(=O)NCc1ncccc1F` yielded a Ki in data set [1] of 1.5 nM.

Compound `O=C(Cc1cccc(NCC(F)(F)c2ccccn2)[n+]1[O-])NCc1cc(Cl)ccc1-n1cnnn1` yielded a Ki in data set [1] of 0.14 nM.

For the compound `NCc1ccccc1CNC(=O)Cc1c(Cl)ccc(NCC(F)(F)c2ccccn2)[n+]1[O-]`, the Ki in data set [1] amounted to 0.4 nM. In data set [2], this compound gave a half-life of 1.5 h. This compound also yielded a Cmax in data set [6] of 820 nM.

In the case of `N#Cc1ccc(NCC(F)(F)c2ccccn2)[n+]([O-])c1CC(=O)NCc1cc(Cl)ccc1CN`, in data set [1], the Ki was 0.001 nM.

Source of the values: ChEMBL document CHEMBL1145272, “P2 pyridine N-oxide thrombin inhibitors: a novel peptidomimetic scaffold” (Bioorg Med Chem Lett, 2005).
